High-throughput results: PubChem, several laboratories
Only some compounds are listed: those with a hit (about 1.9% of all), similar ones and a draw of the others.
MT stabilize HCS: microtubule stabilizers in HeLa cells, primary screen, imaging, high-content imaging. % tubulin-high responders, % at 10 µM. HeLa tubulin immunostaining HCS, 24 h; share of cells brighter than vehicle mean+2SD. 0.83% of 200,000 active;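 active = plate Z-score above 3 for both tubulin-high and condensed-nucleus cell shares, with cell loss under 80%, at 10 µM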;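 note: anti alpha tubulin signal scored within the nucleus-defined area of each cell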
ROMK primary: ROMK potassium channel modulators, primary screen, cell-based, thallium flux, MLSMR library | ATP-sensitive inward rectifier potassium channel 1 (Homo sapiens), P48048 | Tet-inducible ROMK, thallium flux fluorescence; actives lie on both sides | B-score at 10 µM | 2% of 130,000 active | AID 1918, 2009;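 active = signal ratio slope over the read window, or its plate-corrected B-score, at least 3 SD from the plate mean, either direction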;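 note: B-score of the F/F0 ratio slope over 7 to 12 s after thallium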
Target sequence (P48048 whole entry, looked up): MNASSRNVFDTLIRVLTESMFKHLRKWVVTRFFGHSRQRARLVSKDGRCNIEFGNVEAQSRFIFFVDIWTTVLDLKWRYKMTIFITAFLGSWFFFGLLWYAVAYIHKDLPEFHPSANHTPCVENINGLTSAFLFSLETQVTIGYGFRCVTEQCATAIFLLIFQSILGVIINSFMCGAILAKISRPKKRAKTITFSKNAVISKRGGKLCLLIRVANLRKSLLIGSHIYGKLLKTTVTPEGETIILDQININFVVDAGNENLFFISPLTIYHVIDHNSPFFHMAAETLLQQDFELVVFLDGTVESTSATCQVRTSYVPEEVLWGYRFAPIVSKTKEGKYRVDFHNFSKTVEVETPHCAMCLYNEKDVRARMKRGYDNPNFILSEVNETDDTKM
b-catenin transl: modulators of beta-catenin nuclear translocation, primary screen, imaging, HeLa cells, immunofluorescence, high-content; nuclear translocation activity, % at 5 µM; 0.3% of 190,000 active; AID 1665, 2009;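 active = nuclear translocation activity above 50% at 5 µM, with a well cell count of 50 or more; inconclusive = wells under 50 cells across six images, flagged as toxic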;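 note: per-cell ratio of nuclear to cytoplasmic median beta-catenin stain intensity; plate controls were DMSO negative control for no effect and GSK-3 inhibitor IX positive control for full effect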
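test system = HeLa cells, endogenous beta-catenin | dosing = single 5 µM dose plus 0.02–20 µM confirmation series | times = compound treatment 24 h, 37°C, 5% CO2 | technique = beta-catenin immunofluorescence imaging with DAPI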
ROMK retest: ROMK channel modulator hit retest, confirmation, cell-based, thallium flux, duplicate, resupplied hits; normalized thallium flux (F/F0 slope) at 10 µM; 54% of 3,000 active; AID 1917, 2009; shares compounds with ROMK primary; fluorescence ratio; stronger effect = lower value;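 active = Flux at 10 µM at least 3 SD below or above vehicle control mean in one or both replicates; inconclusive = no clear call, values can overlap the other calls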
Active calls of the source: *.

What do the screens show for `CCn1c(O)c(/C=N/N2CCOCC2)c(=O)n(CC)c1=S`?
MT stabilize HCS: 3; b-catenin transl: -2

Results for CCN(CC)c1ccc(N=Cc2c(O)n(-c3ccccc3C)c(=O)[nH]c2=O)cc1 ?
MT stabilize HCS: 9; ROMK primary: 1.1

Results for CCn1c(O)c(C=NCCN2CCOCC2)c(=O)n(CC)c1=S ?
b-catenin transl: 0

Results for CCc1ccc2nc(N3CCC(C(=O)N4CCC5(CC4)OCCO5)CC3)sc2c1 ?
MT stabilize HCS: 3; ROMK primary: 0.55; b-catenin transl: 2

What do the screens show for `COc1ccccc1OP(=O)(Nc1cccnc1)Oc1ccccc1OC`?
MT stabilize HCS: 5; b-catenin transl: -1; ROMK retest: 0.062*

Results for CCOc1cc(CNC(C)C(O)c2ccccc2)cc(Cl)c1OCC (stereo unspecified) ?
MT stabilize HCS: 8; ROMK primary: -2.8*; b-catenin transl: -1; ROMK retest: 0.059*

Results for Cc1cccc(NP(=O)(Oc2ccccc2F)Oc2ccccc2F)c1 ?
MT stabilize HCS: 4; b-catenin transl: -2

What do the screens show for `CCOC(=O)C1=C(N)OC2=C(C(=O)CCC2)C12C(=O)Nc1ccccc12` (stereo unspecified)?
MT stabilize HCS: 4; b-catenin transl: -3

How did COCCNCCOc1ccc(C(C)(C)c2ccccc2)cc1 do in these assays?
MT stabilize HCS: 4; ROMK primary: -1.1; b-catenin transl: 2

What do the screens show for `c1ccc(-c2ccc(-c3n(-c4ccccn4)c4ccccc4[n+]3-c3ccccn3)cc2)cc1`?
MT stabilize HCS: 4; ROMK primary: -1.5; b-catenin transl: 0

What do the screens show for `CCCC12CN3CCN(CC(C3)/C1=N\NC(=O)c1ccncc1)C2`?
MT stabilize HCS: 2; ROMK primary: -0.56; b-catenin transl: -1

How did N#CC1=C(N)Oc2c(c(=O)sc3ccccc23)C1c1cccnc1 (stereo unspecified) do in these assays?
MT stabilize HCS: 10; ROMK primary: 0.62; b-catenin transl: 9

How did O=C(CCN1C(=O)COc2ccccc21)N1CCC2(CC1)OCCO2 do in these assays?
MT stabilize HCS: 3; ROMK primary: 0.44; b-catenin transl: -1

How did CC1CC(OC(=O)c2ccccc2)(c2ccccc2)C(C)CN1C (stereo unspecified) do in these assays?
b-catenin transl: 0; ROMK retest: 0.07

Results for CC(NCc1ccc(Cl)c(Cl)c1)C(O)c1ccccc1 (stereo unspecified) ?
MT stabilize HCS: 1; ROMK primary: -2.6; b-catenin transl: 0

What do the screens show for `CCCCN1C(=N)C(CC)(CC)C(=O)NC1=O`?
MT stabilize HCS: 2; ROMK primary: 0.038; b-catenin transl: -5

How did NP(=O)(Oc1ccccc1Cl)Oc1ccccc1Cl do in these assays?
MT stabilize HCS: 2; ROMK primary: -3.1*; b-catenin transl: -1; ROMK retest: 0.064*

How did O=C1NC(=S)N(Cc2ccco2)C(=O)/C1=C\c1cccs1 do in these assays?
MT stabilize HCS: 3; ROMK primary: 1.2; b-catenin transl: -1

Results for CCOC(=O)C1=C(N)Oc2cc(C)oc(=O)c2C12C(=O)N1c3c(cccc32)C(C)=CC1(C)C (stereo unspecified) ?
MT stabilize HCS: 3; b-catenin transl: 4

How did CCOC(=O)C1=C(N)OC2=C(C(=O)CCC2)C12C(=O)N1c3c(ccc(C)c32)C(C)=CC1(C)C (stereo unspecified) do in these assays?
MT stabilize HCS: 3; ROMK primary: -5.9*; b-catenin transl: -1; ROMK retest: 0.059*

How did COc1cc2c(cc1OC)[C@@H]1C(=O)c3ccc4c(c3O[C@@H]1CO2)C[C@H](C(C)C)O4 do in these assays?
b-catenin transl: 16; ROMK retest: 0.064*

Results for CCC(=NCCOc1ccc(Cl)cc1)c1c(O)n(C)c(=O)n(C)c1=O ?
MT stabilize HCS: 4; ROMK primary: -3.1*; ROMK retest: 0.066*

What do the screens show for `CCN(CC)c1ccc(N=Cc2c(O)n(-c3ccccc3)c(=O)[nH]c2=O)cc1`?
ROMK primary: -0.28; b-catenin transl: 0

Results for CCN(CC)c1ccc(N=Cc2c(O)n(Cc3ccccc3)c(=O)[nH]c2=O)cc1 ?
MT stabilize HCS: 2; ROMK primary: -8.3*; b-catenin transl: 1; ROMK retest: 0.049*

How did CCOC(=O)C1=C(N)Oc2cc(C)oc(=O)c2C12C(=O)N1c3c(cccc32)C(C)CC1(C)C (stereo unspecified) do in these assays?
MT stabilize HCS: 4; ROMK primary: -4.8*; b-catenin transl: -2; ROMK retest: 0.06*

How did Cc1ccc(NP(=O)(Oc2ccccc2F)Oc2ccccc2F)cc1C do in these assays?
MT stabilize HCS: 4; ROMK primary: -0.37; b-catenin transl: 0

What do the screens show for `CCn1c(O)c(C=Nc2ccc(N3CCOCC3)c(Br)c2)c(=O)n(CC)c1=S`?
MT stabilize HCS: 1; ROMK primary: -5.3*; b-catenin transl: 1; ROMK retest: 0.079

Results for CCOc1ccccc1-n1c(O)c(C=Nc2ccc(N(CC)CC)cc2)c(=O)[nH]c1=O ?
MT stabilize HCS: 22*; ROMK primary: 2.7*; b-catenin transl: -5; ROMK retest: 0.08

How did C[C@H]1CC[C@@]2(C)[C@@H](CC[C@@H]3[C@@H]2CC[C@]2(C)[C@@H](O)CC[C@@H]32)C1 do in these assays?
b-catenin transl: 1

What do the screens show for `CCC(=NCCN1CCCCC1)c1c(O)n(C)c(=O)n(C)c1=O`?
MT stabilize HCS: 3; ROMK primary: 1.1

How did NP(=O)(OCC(F)(F)F)Oc1cccc2ccccc12 (stereo unspecified) do in these assays?
MT stabilize HCS: 4; ROMK primary: -1; b-catenin transl: 1

What do the screens show for `COc1ccc(CN2C(=O)NC(=O)/C(=C/c3ccc([N+](=O)[O-])s3)C2=O)cc1`?
b-catenin transl: -2

How did CCn1c(O)c(C=Nc2ccc(N3CCOCC3)cc2)c(=O)n(CC)c1=S do in these assays?
MT stabilize HCS: 2; ROMK primary: -6.6*; b-catenin transl: 0; ROMK retest: 0.045*

How did CCCN1CC(C)C(OC(C)=O)(c2ccccc2)CC1C (stereo unspecified) do in these assays?
MT stabilize HCS: 4; b-catenin transl: 0

How did CCN(C(C)=O)c1cccc(-c2ccnc3c(C#N)cnn23)c1 do in these assays?
b-catenin transl: -3

What do the screens show for `CCCC(C)n1[nH]c(=O)c2c1NC(=O)CSC2c1ccc(OC)cc1` (stereo unspecified)?
MT stabilize HCS: 2; ROMK primary: 2.3*; b-catenin transl: 0; ROMK retest: inconclusive
